From PubChem BioAssay
D1 allo mod: allosterically modulates the human D1 dopamine receptor. AID 641. HEK293 D1, CRE-luciferase, dopamine EC30 potentiation; actives deviate in either direction. hit rate 5.9% among 58,000. B-score at 10 µM;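 active = luminescence count or its row- and column-corrected plate score outside the 99.7% band of the plate's sample wells, on either side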
RORA act: RORA (human) activation | hit rate 1.5% among 65,000 | AID 560 | CHO-K1 Gal4-RORA LBD luciferase reporter, luminescence; percent increase over mock-subtracted basal signal | activation, % at 10 µM;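 active = activation above the mean of all tested compounds plus 3 SD, cut at about 49% in these data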;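 also: 0% = DMSO-treated RORA cells and 100% = added signal equal to DMSO minus mock-transfected cells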
Target sequence (P35398 whole entry, looked up, the tested form may be a part): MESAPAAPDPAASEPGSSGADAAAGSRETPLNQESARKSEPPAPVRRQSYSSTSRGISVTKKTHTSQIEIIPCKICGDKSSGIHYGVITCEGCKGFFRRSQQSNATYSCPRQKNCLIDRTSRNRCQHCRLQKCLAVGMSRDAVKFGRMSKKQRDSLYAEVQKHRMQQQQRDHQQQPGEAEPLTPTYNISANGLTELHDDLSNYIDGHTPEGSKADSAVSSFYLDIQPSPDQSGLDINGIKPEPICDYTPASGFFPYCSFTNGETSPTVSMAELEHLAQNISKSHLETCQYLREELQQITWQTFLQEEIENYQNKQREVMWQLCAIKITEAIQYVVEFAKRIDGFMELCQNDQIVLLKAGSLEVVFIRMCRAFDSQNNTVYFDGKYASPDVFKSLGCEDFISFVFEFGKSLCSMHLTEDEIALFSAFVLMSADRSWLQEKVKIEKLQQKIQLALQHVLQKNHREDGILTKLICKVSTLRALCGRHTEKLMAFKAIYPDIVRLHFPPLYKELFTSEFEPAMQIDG
SF1 activator: SF-1 (human) activation. Q13285. CHO-K1 Gal4-SF-1 LBD luciferase reporter; % increase over DMSO SF-1-specific signal. activation, % at 10 µM. hit rate 1.9% among 65,000. AID 522;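 active = activation above the mean activation of all tested compounds plus 3 SD, cut at about 50% in these data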
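material = CHO-K1 cells with Gal4–hSF-1 LBD chimera plus Gal4-driven luciferase | compound = 10 µM single point, 1% DMSO | incubation = 20 h compound exposure at 37 °C after 1 h cell settling | measured by = SteadyLite luciferase luminescence | evaluation = percent activation relative to DMSO median and mock-transfected background | control set = DMSO negative control and −SF1 background wells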
HEK293 NFkB inh: lowers PMA/ionomycin-induced NF-kB signal in HEK293 cells; HEK-293 NF-kB luciferase reporter, luminescence; inhibition, % at 3 µM; hit rate 0.21% among 62,000; AID 465;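 active = inhibition above the mean of all tested compounds plus 3 SD, cut at about 40% in these data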;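 also: 0% = stimulated DMSO wells and 100% = 10 µM reference inhibitor 5653914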
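Signal: luciferase luminescence; Material: HEK-293 cells with stable firefly luciferase reporter driven by four HIV NF-kB elements; Probe or stimulus: PMA with ionomycin; Replication: tested once; Times: 1 h compound pretreatment, then 16 h stimulation at 37 °C, 5% CO2; Benchmarks: DMSO and 10 µM reference inhibitor; Evaluation: per-plate % inhibition versus controls.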
JNK3 blocker: inhibitors of human JNK3 kinase; P53779; purified JNK3 kinase activity, HTS; inhibition, % at 8 µM; hit rate 0.61% among 60,000; AID 746; in the data active = inhibition above about 17%;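 also: 0% = DMSO and 100% = reference inhibitor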
D1 mod confirm: confirmation of human D1 dopamine receptor allosteric modulators | shares compounds with D1 allo mod | HEK293 D1 CRE-luciferase, dopamine EC30 potentiation; hits give high values | luminescence at 10 µM | hit rate 88% among 2,200 | AID 642;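 active = luminescence in either of two replicates above the same-plate mean plus 3 SD of the low-dose dopamine control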
D1 ag no DA: activates D1 CRE-luciferase signal without dopamine present; luminescence at 10 µM; HEK293 D1 CRE-luciferase, luminescence, no dopamine; hits give high values; shares compounds with D1 allo mod; hit rate 0.8% among 1,900; AID 646; in the data active = luminescence above about 3900
Isoprot counter: alters isoproterenol CRE-luciferase response in HEK293 cells; shares compounds with D1 allo mod; HEK293 D1 CRE-luciferase, isoproterenol EC30 counter-screen; calls only at 10 µM; hit rate 63% among 2,200;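 active = luminescence in either replicate above plate mean of wells with a partly effective reference agonist dose plus 3 SD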;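 also: isoproterenol raises cAMP through native beta-adrenoceptor Gs so signal bypasses D1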
An asterisk follows results filed as active; i = inactive; / = no result given; + = active, no number. Hits are enriched below; roughly 7.9% of the tested compounds scored in any of these assays.

SMILES	D1 allo mod	RORA act	SF1 activator	HEK293 NFkB inh	JNK3 blocker	D1 mod confirm	D1 ag no DA	Isoprot counter
Cc1[nH]c2c(Cl)cccc2c(=O)c1CN1CCCC1	-1.42	-7.0	-0.9	-1.2	2.9	/	/	/
Cc1cc(C)cc(OCC(O)CN2C(=O)NC(C)(C)C2=O)c1 (stereo not given)	0.0307	-0.9	-1.4	3.3	-5.5	/	/	/
CN1CC2=Cc3ccccc3OC23Oc2ccccc2C=C3C1	-0.838	4.4	-16.4	7.7	7.5	/	/	/
CCOC(=O)c1sc2ccc(S(=O)(=O)N3CCOCC3)cc2c1N	6.65*	-2.1	-1.1	0.0	/	5484	/	+
CC(=O)OC1CC(C)N(C(=O)c2ccccc2)c2ccc(C)cc21 (stereo not given)	11.4*	-13.5	-20.6	22.2	-3.7	11832*	1612	+
CCOC(=O)Nc1sc(C)nc1-c1ccccc1	3.73*	22.8	-21.4	1.5	-1.7	5108	1368	i
CCN1CCN(C(=O)c2nn(-c3ccc(C)cc3)c(=O)c3c2c2ccccc2n3C)CC1	4.77*	-14.9	4.3	14.8	-1.2	5812	/	i
Clc1ccc(OCCn2cnc3ccccc32)cc1	-1.4	18.4	-13.9	6.2	5.1	/	/	/
CCOc1ccc(C2=Nn3c(nnc3-c3ccccc3OC)SC2)cc1	28.2*	-54.0	-72.9	/	4.4	21740*	/	+
CCOC(=O)C(CC)Sc1nc2c(c(=O)[nH]c(=O)n2C)n1C/C=C(/C)Cl (stereo not given)	8.62*	-10.5	-3.9	16.6	-0.3	16300*	1792	+
C/C(NC1CCCCC1)=C(/C#N)C(=O)NCCN1CCOCC1	0.833	1.6	2.6	-4.8	-1.1	/	/	/
COc1ccc(-c2nnc3sc(-c4ccccc4OC)nn23)cc1	/	-5.9	-17.0	/	6.7	/	/	/
O=C(NCC1CCCO1)C1CCCCN1S(=O)(=O)c1ccc(F)cc1 (stereo not given)	/	-3.1	2.3	32.1	/	/	/	/
C/C=C/Cn1c(SCc2ccc(Cl)cc2)nc2c1c(=O)[nH]c(=O)n2C	7.31*	-5.7	-15.8	6.9	-3.7	13964*	1680	+
CN(C)c1ccc(/C(=N\O)c2ccccc2)cc1	3.63*	28.3	12.5	10.5	-1.1	16920*	2132	+
O=C(c1cccc(-c2nnc(-c3ccccc3)o2)c1)N1CCCCC1	7.88*	16.0	31.8	-28.9	-7.1	12576*	1552	+
COc1cccc(N2C(=O)C3ON(c4ccccc4)C(c4cccs4)C3C2=O)c1 (stereo not given)	14.6*	-24.9	3.5	17.3	-3.9	6168*	1676	i
COc1ccc(-c2ccc(SCC(=O)Nc3cc(C)on3)nn2)cc1OC	5.76*	-0.8	-7.8	19.5	0.0	23296*	1724	+
CCCn1c(SCc2ccc(Cl)cc2)nc2c1c(=O)[nH]c(=O)n2C	5.24*	-10.6	8.6	18.0	7.8	11480*	/	+
CCC(C)Sc1nc2c(c(=O)n1C)SC(C)C2 (stereo not given)	3.95*	7.1	-11.0	12.8	-5.8	8748*	1640	i
CCOc1ccc(S(=O)(=O)n2nnc3ccccc32)cc1C(C)C	0.426	-15.1	-2.8	11.4	5.2	/	/	/
Cc1nn(-c2ccccc2)c(N2CCCCC2)c1/C=N/O	4.07	/	/	/	/	/	/	/
Cc1nc(NCC2CCCO2)c2oc3ccccc3c2n1 (stereo not given)	/	-2.0	-16.2	10.4	/	/	/	/
Cc1cnc(C)c(N2CCC(C(=O)NC(C)c3cccs3)CC2)n1 (stereo not given)	0.164	4.9	6.8	9.4	2.6	/	/	/
O=C(CCCCn1c(=O)c2ccccc2n(CC(=O)NC2CCCC2)c1=O)NC1CCCC1	4.4*	15.1	-10.4	2.5	3.8	4732	1368	i
SMILES	D1 allo mod	RORA act	SF1 activator	HEK293 NFkB inh	JNK3 blocker	D1 mod confirm	D1 ag no DA	Isoprot counter
CCOc1ccc2nc(NC(=O)CS(=O)(=O)c3ccccc3)sc2c1	-0.128	35.0	17.8	2.2	-0.5	/	/	/
C=CCNc1nc2c(c(=O)[nH]c(=O)n2C)n1CCCCC	6.62*	-6.6	-0.4	3.9	-2.6	23492*	1616	+
[O-][N+]1=c2ccc(Nc3ccccc3)cc2=NC12CCCCC2	-0.442	-50.6	-61.8	22.7	5.5	/	/	/
Cc1cc(C(=O)Nc2ccc(S(=O)(=O)Nc3nccs3)cc2)c(C)o1	8.35*	-9.6	-15.7	13.6	2.1	16172*	1476	+
O=C1OCc2ccc(NC(=O)C3CCCCC3)cc21	7.51*	11.0	-3.4	6.6	/	7424	1748	i
O=C(NC1=NCCS1)c1ccncc1	1.3	24.7	4.0	6.9	-2.9	/	/	/
Cc1ccc(C2CC(c3ccccc3C)n3nc(N)nc3N2)cc1 (stereo not given)	5.28*	-20.3	-17.8	15.8	-7.7	6604	1668	i
Cc1ccccc1OCc1nc2ccccc2c(=O)n1NC(=O)c1ccco1	/	-3.6	6.3	/	-3.2	/	/	/
CNC(=O)c1ccsc1NC(=O)c1ccc(Cl)s1	4.89*	16.2	38.0	-12.4	3.0	16692*	1816	+
ON1C2CCCCC2N(O)C1c1c(F)c(F)c(F)c(F)c1F (stereo not given)	-1.16	1.8	4.5	14.8	-5.3	/	/	/
Cn1c(=O)n(CC(=O)O)c(=O)c2c1nc1n2CCS1	5.72*	-1.3	-8.3	9.8	-6.0	4976	1656	i
O=C(NCC1CCCO1)c1cccs1 (stereo not given)	0.203	-0.6	9.7	10.0	-1.5	/	/	/
Oc1ccc2[nH]cnc2c1CN1CCCCC1	-0.108	-16.0	-0.8	14.4	-0.5	/	/	/
CCOC(=O)NC(=O)CN1C(=O)NC(C)(c2ccccc2)C1=O (stereo not given)	4.36*	0.9	5.0	6.6	2.0	5048	704	i
CCCC(=O)c1ccc(N2CCN(S(=O)(=O)c3ccccc3)CC2)c(F)c1	4.8*	11.1	20.9	8.7	3.4	4444	1352	i
CCOc1ccc2[nH]c(=O)c(C(c3nnnn3Cc3ccco3)N3CCCC(C)C3)cc2c1 (stereo not given)	-0.495	-10.7	-11.6	-4.2	10.3	/	/	/
O=S(=O)(c1ccc(F)cc1)N1CCC(N2CCN(c3ccccc3)CC2)CC1	-2.49	-4.3	6.7	11.1	-2.1	/	/	/
COc1ccc2nc(NC(=O)c3ccc(-n4nc(C)cc4C)cc3)sc2c1	0.159	-2.8	-15.1	10.3	-1.5	/	/	/
Clc1ccc2nc(N3CCNCC3)nc(-c3ccccc3)c2c1	/	3.7	8.4	/	-0.3	/	/	/
